ChEMBL document CHEMBL1152806, “Discovery of a potent, selective, and orally efficacious pyrimidinooxazinyl bicyclooctaneacetic acid diacylglycerol acyltransferase-1 inhibitor” (J Med Chem, 2009)

What was measured:
[1] = Metabolic stability in marmosets alamethicin-activated microsomes assessed as conversion to acyl glucuronide form after 1 hr; type: ADME, Microsome; details: callitrichinae sp.
[2] = Metabolic stability in human alamethicin-activated microsomes assessed as conversion to acyl glucuronide form after 1 hr; type: ADME, Microsome
[3] = Metabolic stability in dog assessed as urinary excretion of acyl glucuronide form after 2 hrs; type: ADME, Canis lupus familiaris, Urine
In short: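 Parent-related material excreted as acyl glucuronide measured in a 2 h urine sample collected after dosing in dog.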

[4] = Plasma clearance in rat at 1 to 3 mg/kg; type: ADME, organism-based; parameters: dose 1-3 mg/kg
[5] = Plasma clearance in dog at 1 to 3 mg/kg; type: ADME, organism-based, Canis lupus familiaris; parameters: dose 1-3 mg/kg
[6] = Plasma clearance in marmosets at 1 to 3 mg/kg; type: ADME, organism-based; parameters: dose 1-3 mg/kg; details: callitrichinae sp.
[7] = Volume of distribution at steady state in rat at 1 to 3 mg/kg; type: ADME, organism-based; parameters: dose 1-3 mg/kg; details: in vivo, read-out: Vdss
[8] = Volume of distribution at steady state in dog at 1 to 3 mg/kg; type: ADME, organism-based, Canis lupus familiaris; parameters: dose 1-3 mg/kg; details: in vivo, read-out: Vdss
[9] = Volume of distribution at steady state in marmosets at 1 to 3 mg/kg; type: ADME, organism-based; parameters: dose 1-3 mg/kg; details: callitrichinae sp., in vivo; read-out: Vdss
[10] = Half life in rat at 1 to 3 mg/kg, iv; type: ADME, organism-based; parameters: dose 1-3 mg/kg, route intravenous; details: in vivo
[11] = Half life in dog at 1 to 3 mg/kg, iv; type: ADME, organism-based, Canis lupus familiaris; parameters: dose 1-3 mg/kg, route intravenous; details: in vivo
[12] = Half life in marmosets at 1 to 3 mg/kg, iv; type: ADME, organism-based; parameters: dose 1-3 mg/kg, route intravenous; details: callitrichinae sp., in vivo
[13] = Half life in rat at 1 to 3 mg/kg, po; type: ADME, organism-based; parameters: dose 1-3 mg/kg, route oral; details: in vivo
[14] = Half life in dog at 1 to 3 mg/kg, po; type: ADME, organism-based, Canis lupus familiaris; parameters: dose 1-3 mg/kg, route oral; details: in vivo
[15] = Half life in marmosets at 1 to 3 mg/kg, po; type: ADME, organism-based; parameters: dose 1-3 mg/kg, route oral; details: callitrichinae sp., in vivo
[16] = Bioavailability in rat at 1 to 3 mg/kg; type: ADME, organism-based; details: in vivo
[17] = Bioavailability in dog at 1 to 3 mg/kg; type: ADME, organism-based, Canis lupus familiaris; details: in vivo
[18] = Bioavailability in marmosets at 1 to 3 mg/kg; type: ADME, organism-based; details: callitrichinae sp., in vivo
[19] = target: T1, CYP1A2 (Homo sapiens, UniProt P05177); experiment: Inhibition of CYP1A2 at 30 uM; type: ADME
T1 sequence (P05177 whole entry): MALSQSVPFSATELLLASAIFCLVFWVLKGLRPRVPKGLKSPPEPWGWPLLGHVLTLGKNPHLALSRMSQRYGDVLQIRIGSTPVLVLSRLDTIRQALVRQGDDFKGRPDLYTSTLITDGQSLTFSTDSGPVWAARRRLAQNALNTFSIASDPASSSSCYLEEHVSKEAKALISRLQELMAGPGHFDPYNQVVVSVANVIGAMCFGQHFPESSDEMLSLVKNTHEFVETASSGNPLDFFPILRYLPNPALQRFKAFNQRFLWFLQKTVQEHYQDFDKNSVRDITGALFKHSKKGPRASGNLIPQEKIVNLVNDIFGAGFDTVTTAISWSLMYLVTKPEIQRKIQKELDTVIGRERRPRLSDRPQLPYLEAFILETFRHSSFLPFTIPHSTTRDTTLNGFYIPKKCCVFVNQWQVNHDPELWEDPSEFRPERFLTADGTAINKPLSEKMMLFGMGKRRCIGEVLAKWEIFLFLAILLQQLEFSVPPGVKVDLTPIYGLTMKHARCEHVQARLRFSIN

[20] = target: CYP2C9 (Homo sapiens, UniProt P11712); experiment: Inhibition of CYP2C9 at 30 uM; type: ADME
[21] = target: CYP2C19 (Homo sapiens, UniProt P33261); experiment: Inhibition of CYP2C19 at 30 uM; type: ADME
[22] = target: CYP2D6 (Homo sapiens, UniProt P10635); experiment: Inhibition of CYP2D6 at 30 uM; type: ADME
[23] = target: CYP3A4 (Homo sapiens, UniProt P08684); experiment: Inhibition of CYP3A4 at 30 uM; type: ADME
[24] = target: T2, Sterol O-acyltransferase 1 (Homo sapiens, UniProt P35610); experiment: Inhibition of human ACAT1 by liquid scintillography
T2 sequence (P35610 whole entry): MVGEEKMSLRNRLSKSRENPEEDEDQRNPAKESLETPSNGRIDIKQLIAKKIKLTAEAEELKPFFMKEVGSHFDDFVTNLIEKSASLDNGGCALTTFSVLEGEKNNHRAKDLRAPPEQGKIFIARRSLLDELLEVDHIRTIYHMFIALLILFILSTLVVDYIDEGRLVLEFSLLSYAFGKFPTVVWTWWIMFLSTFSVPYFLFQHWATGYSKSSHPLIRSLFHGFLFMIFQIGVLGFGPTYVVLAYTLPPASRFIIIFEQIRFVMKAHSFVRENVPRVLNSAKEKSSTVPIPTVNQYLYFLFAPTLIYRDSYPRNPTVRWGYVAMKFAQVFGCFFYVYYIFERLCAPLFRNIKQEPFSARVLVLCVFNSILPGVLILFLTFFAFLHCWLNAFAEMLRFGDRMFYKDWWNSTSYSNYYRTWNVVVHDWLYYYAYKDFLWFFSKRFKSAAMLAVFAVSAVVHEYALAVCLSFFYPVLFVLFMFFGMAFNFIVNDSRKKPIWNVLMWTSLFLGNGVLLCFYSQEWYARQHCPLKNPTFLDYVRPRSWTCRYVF

CYP3A4, sequence (P08684 whole entry): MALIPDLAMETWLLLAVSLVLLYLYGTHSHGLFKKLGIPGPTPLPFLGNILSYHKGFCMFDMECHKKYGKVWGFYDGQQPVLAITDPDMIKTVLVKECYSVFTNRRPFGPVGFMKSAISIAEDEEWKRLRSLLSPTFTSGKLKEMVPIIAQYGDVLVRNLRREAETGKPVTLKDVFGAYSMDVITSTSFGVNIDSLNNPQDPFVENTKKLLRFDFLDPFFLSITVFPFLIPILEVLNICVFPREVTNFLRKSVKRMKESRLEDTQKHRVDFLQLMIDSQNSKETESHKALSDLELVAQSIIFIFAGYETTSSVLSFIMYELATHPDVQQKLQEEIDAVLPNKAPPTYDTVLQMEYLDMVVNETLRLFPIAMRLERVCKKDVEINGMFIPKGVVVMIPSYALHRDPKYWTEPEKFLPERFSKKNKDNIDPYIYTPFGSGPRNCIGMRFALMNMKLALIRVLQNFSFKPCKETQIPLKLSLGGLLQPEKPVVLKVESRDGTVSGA
CYP2C9, sequence (P11712 whole entry): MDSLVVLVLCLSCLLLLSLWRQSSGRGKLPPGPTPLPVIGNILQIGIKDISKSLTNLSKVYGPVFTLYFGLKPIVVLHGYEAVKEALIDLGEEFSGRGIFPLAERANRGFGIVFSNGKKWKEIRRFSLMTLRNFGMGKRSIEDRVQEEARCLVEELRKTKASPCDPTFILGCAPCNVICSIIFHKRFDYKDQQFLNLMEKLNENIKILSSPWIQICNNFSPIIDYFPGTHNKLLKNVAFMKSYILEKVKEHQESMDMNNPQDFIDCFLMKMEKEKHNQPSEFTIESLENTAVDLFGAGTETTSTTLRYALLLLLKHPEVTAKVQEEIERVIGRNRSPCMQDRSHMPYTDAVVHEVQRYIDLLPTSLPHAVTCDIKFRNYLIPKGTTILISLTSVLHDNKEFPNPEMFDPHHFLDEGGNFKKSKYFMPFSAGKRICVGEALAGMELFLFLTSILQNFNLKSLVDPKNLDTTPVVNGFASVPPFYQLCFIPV
CYP2D6, sequence (P10635 whole entry): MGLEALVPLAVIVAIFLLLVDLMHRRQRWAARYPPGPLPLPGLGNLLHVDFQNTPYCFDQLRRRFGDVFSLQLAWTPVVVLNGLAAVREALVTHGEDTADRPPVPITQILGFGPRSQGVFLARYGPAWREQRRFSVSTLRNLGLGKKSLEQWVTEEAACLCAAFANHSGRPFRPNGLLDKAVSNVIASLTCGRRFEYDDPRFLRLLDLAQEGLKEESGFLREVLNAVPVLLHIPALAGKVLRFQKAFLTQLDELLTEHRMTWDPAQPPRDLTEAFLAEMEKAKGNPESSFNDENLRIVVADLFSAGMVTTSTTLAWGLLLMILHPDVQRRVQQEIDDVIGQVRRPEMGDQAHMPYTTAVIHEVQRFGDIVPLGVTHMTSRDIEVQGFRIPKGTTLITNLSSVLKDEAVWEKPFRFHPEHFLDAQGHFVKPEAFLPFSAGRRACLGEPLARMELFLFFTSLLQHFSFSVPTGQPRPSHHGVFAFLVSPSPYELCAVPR
CYP2C19, sequence (P33261 whole entry): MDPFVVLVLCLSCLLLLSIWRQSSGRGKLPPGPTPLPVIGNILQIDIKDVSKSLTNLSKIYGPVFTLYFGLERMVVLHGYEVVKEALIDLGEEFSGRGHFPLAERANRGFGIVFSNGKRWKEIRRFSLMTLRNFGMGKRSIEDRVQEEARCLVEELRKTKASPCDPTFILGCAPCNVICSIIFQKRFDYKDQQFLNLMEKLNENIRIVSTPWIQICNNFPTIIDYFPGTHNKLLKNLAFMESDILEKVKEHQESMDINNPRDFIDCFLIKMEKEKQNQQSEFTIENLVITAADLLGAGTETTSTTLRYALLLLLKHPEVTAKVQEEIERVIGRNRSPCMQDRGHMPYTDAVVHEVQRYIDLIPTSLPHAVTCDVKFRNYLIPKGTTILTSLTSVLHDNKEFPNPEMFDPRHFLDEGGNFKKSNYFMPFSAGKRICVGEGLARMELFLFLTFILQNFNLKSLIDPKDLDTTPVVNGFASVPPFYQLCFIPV

For `CC1(C)Oc2ncnc(N)c2N=C1c1ccc(C23CCC(CC(=O)O)(CC2)CC3)cc1`, the Stability [1] was 15%, the Stability [2] was 25% and the Stability [3] was 82%. It also gave a clearance [4] of 1.5 mL/min/kg, a clearance [5] of 3.3 mL/min/kg and a clearance [6] of 0.78 mL/min/kg. For the same compound, the Vd [7] was 0.7 L/kg, the Vd [8] was 1 L/kg and the Vd [9] was 0.88 L/kg. For the same compound, the half-life [10] was 7 h, the half-life [11] was 8.6 h and the half-life [12] was 13 h. For the same compound, the half-life [13] was 5.4 h, the half-life [14] was 9.9 h and the half-life [15] was 9.5 h. For the same compound, the bioavailability [16] was 72%, the bioavailability [17] was over 100% and the bioavailability [18] was 61%. For the same compound, the inhibition at 30 µM [19] was under 25%, the inhibition at 30 µM [20] was under 25% and the inhibition at 30 µM [21] was under 25%. It also gave an inhibition at 30 µM [22] of under 25%, an inhibition at 30 µM [23] of under 25% and an IC50 [24] of 5.2 µM.
